Measurements published in ChEMBL document CHEMBL5576109, “Hydantoin derivative dimers as broad-spectrum antimicrobial agents against ESKAPE pathogens with enhanced killing rate and stability” (RSC Med Chem, 2024).
Converted amounts (≈) assume the structure as drawn. The source made the active and inactive calls. No cut-off for these calls is given here.

Tests used:
[1] = system: Escherichia coli; experiment: Induction of ROS generation in Escherichia coli ATCC 25922 assessed as fold increase in fluorescence intensity at 0.5 MIC concentration incubated for 30 mins by DCFH-DA staining based analysis; assay type: functional; settings: 0.5 h
In short: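 Overnight 37 °C cultures washed three times and resuspended in PBS, diluted to OD600 0.1, and mixed with DCFH-DA (5 µM). Treated with a range of compound concentrations for 30 min at 37 °C in the dark. Fluorescence read at Ex 488 / Em 530 nm.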

[2] = system: Pseudomonas aeruginosa; experiment: Antibacterial activity against Pseudomonas aeruginosa CMCC 10104 assessed as reduction bacterial growth after 16 hrs by TECAN SPARK microplate reader analysis; assay type: functional
In short: (§1)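 Single colony grown overnight in 4 mL TSB at 37 °C, diluted 100-fold and grown to mid-log phase. Compounds 2-fold serially diluted in TSB and mixed 1:1 with bacteria in TSB (1 × 10^6 CFU/mL). Incubated 16 h at 37 °C, then A600 read. MIC taken as the lowest concentration giving complete growth inhibition.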

[3] = system: Staphylococcus aureus; experiment: Antibacterial activity against Staphylococcus aureus ATCC 29213 assessed as inhibition of bacterial growth by measuring fold increase in MIC measured after 16 to 18 hrs in presence of 10% DMEM by TECAN SPARK microplate reader analysis; assay type: functional; settings: time 16-18 hrs
In short: (§2)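 Salt/serum stability. Exponential-phase bacteria incubated 16–18 h with compound in medium supplemented with 10 mM NaCl, 10 mM KCl, 10 mM MgCl2, 10% DMEM or 10% FBS. Stability judged from the change in MIC.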

[4] = system: Escherichia coli; experiment: Bactericidal activity against Escherichia coli ATCC 25922 assessed as reduction in colony forming units at 4 times of MIC measured after 60 mins by time-kill kinetics assay; assay type: functional, organism-based
In short: (§3)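 Bacteria grown at 37 °C to mid-log phase and diluted to 1 × 10^6 CFU/mL. […] Mixtures diluted 10^2–10^4-fold and plated on TSB agar; colonies counted after 20 h at 37 °C.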

[5] = system: Escherichia coli; experiment: Drug resistance, ratio of MIC for Escherichia coli ATCC 25922 after 25 passages to MIC for Escherichia coli ATCC 25922 after initial exposure; assay type: functional
In short: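 Serial passage resistance selection: after each broth MIC determination, bacteria from the 1/2 MIC well were withdrawn and diluted to 1 × 10^6 CFU/mL for the next MIC measurement. Repeated for 25 passages; MIC after passage 25 compared with the initial MIC.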

[6] = system: Staphylococcus aureus; experiment: Antibacterial activity against Staphylococcus aureus ATCC 29213 assessed as inhibition of bacterial growth by measuring fold increase in MIC measured after 16 to 18 hrs in presence of KCl by TECAN SPARK microplate reader analysis; assay type: functional; settings: time 16-18 hrs; in short: as §2
[7] = system: Escherichia coli; experiment: Bactericidal activity against Escherichia coli ATCC 25922 assessed as reduction in colony forming units at 1 to 4 times of MIC by time-kill kinetics assay; assay type: functional, organism-based; settings: time 15-120 min, TDE = time-dependent effect; in short: as §3
[8] = system: Staphylococcus aureus; experiment: Bactericidal activity against Staphylococcus aureus ATCC 29213 assessed as reduction in colony forming units at 4 times of MIC within 15 mins by time-kill kinetics assay; assay type: functional, organism-based; in short: as §3
[9] = system: Staphylococcus aureus; experiment: Antibacterial activity against Staphylococcus aureus ATCC 29213 assessed as reduction bacterial growth after 16 hrs by TECAN SPARK microplate reader analysis; assay type: functional; in short: as §1
[10] = Hemolytic activity in mouse red blood cells assessed as hemolysis incubated for 1 hr by TECAN SPARK microplate reader analysis; assay type: toxicity, cell-based, Erythrocyte; settings: red blood cells (erythrocytes)
In short: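 Mouse RBCs washed three times in 1× PBS by centrifugation (3500 rpm, 10 min) and made up as a 5% v/v suspension. Incubated with 2-fold serially diluted compound in PBS for 1 h at 37 °C, then centrifuged. Supernatant diluted in PBS and A540 read. % hemolysis calculated relative to 1% Triton X-100 (100%) and PBS (0%).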

[11] = system: Escherichia coli; experiment: Bactericidal activity against Escherichia coli ATCC 25922 assessed as reduction in colony forming units incubated for 15 to 120 mins by time-kill kinetics assay; assay type: functional, organism-based; settings: time 15-120 min; in short: as §3
[12] = system: Staphylococcus aureus; experiment: Induction of membrane disruption in Staphylococcus aureus ATCC 29213 assessed as increase in red fluorescence at 8 times of MIC for 6 hrs by Hoechst 33342 and propidium iodide staining based confocal microscopic analysis; assay type: functional, organism-based
[13] = system: Acinetobacter baumannii; experiment: Antibacterial activity against Acinetobacter baumannii ATCC 19606 assessed as reduction bacterial growth after 16 hrs by TECAN SPARK microplate reader analysis; assay type: functional; in short: as §1
[14] = system: Staphylococcus aureus; experiment: Antibacterial activity against Staphylococcus aureus ATCC 29213 assessed as inhibition of bacterial growth by measuring fold increase in MIC measured after 16 to 18 hrs in presence of 10% FBS by TECAN SPARK microplate reader analysis; assay type: functional; settings: time 16-18 hrs; in short: as §2
[15] = system: Staphylococcus aureus; experiment: Induction of morphological changes in Staphylococcus aureus ATCC 29213 assessed as cell collapse at 8 time of MIC for 6 hrs by scanning electron microscopy; assay type: functional, organism-based
In short: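 Mid-log cells exposed to compound for 6 h at 37 °C alongside untreated controls. Cells pelleted (3000 rpm, 15 min), washed four times in PBS, and fixed with 2.5% glutaraldehyde. Dehydrated through graded ethanol, critical-point dried and gold-coated, then imaged by SEM.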

[16] = system: Staphylococcus aureus; experiment: Antibacterial activity against Staphylococcus aureus ATCC 29213 assessed as inhibition of bacterial growth by measuring fold increase in MIC compound preincubated at 40 degree C for 1 hr followed by bacterial culture addition and measured after 16 to 18 hrs by TECAN SPARK microplate reader analysis; assay type: functional; settings: time 16-18 hrs
[17] = system: Staphylococcus aureus; experiment: Antibacterial activity against Staphylococcus aureus ATCC 29213 assessed as inhibition of bacterial growth by measuring fold increase in MIC measured after 16 to 18 hrs in presence of NaCl by TECAN SPARK microplate reader analysis; assay type: functional; settings: time 16-18 hrs; in short: as §2
[18] = system: Enterococcus faecalis; experiment: Antibacterial activity against Enterococcus faecalis ATCC 29212 assessed as reduction bacterial growth after 16 hrs by TECAN SPARK microplate reader analysis; assay type: functional; in short: as §1
[19] = system: Escherichia coli; experiment: Antibacterial activity against Escherichia coli ATCC 25922 assessed as inhibition of bacterial growth by measuring fold increase in MIC measured after 16 to 18 hrs in presence of 10% FBS by TECAN SPARK microplate reader analysis; assay type: functional; settings: time 16-18 hrs; in short: as §2
[20] = system: Escherichia coli; experiment: Induction of inner membrane permeabilization in Escherichia coli ATCC 25922 assessed as increase in fluorescence intensity incubated for 1 hr by propidium iodide staining based TECAN SPARK microplate reader analysis; assay type: functional, organism-based
In short: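 Overnight 37 °C cultures resuspended in PBS and diluted to OD600 0.1. Propidium iodide added (5 µM final) for 30 min. Treated with a range of compound concentrations for 1 h in the dark; fluorescence read at Ex 535 / Em 615 nm.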

[21] = system: Escherichia coli; experiment: Antibacterial activity against Escherichia coli ATCC 25922 assessed as inhibition of bacterial growth by measuring fold increase in MIC measured after 16 to 18 hrs in presence of MgCl2 by TECAN SPARK microplate reader analysis; assay type: functional; settings: time 16-18 hrs; in short: as §2
[22] = system: Staphylococcus aureus; experiment: Antibacterial activity against Staphylococcus aureus ATCC 29213 assessed as inhibition of bacterial growth by measuring fold increase in MIC compound preincubated at 120 degree C for 1 hr followed by bacterial culture addition and measured after 16 to 18 hrs by TECAN SPARK microplate reader analysis; assay type: functional; settings: time 16-18 hrs

CCCCCCN1C(=O)[C@H](CCCCNC(=N)N)N(Cc2ccc(-c3ccc(CN4C(=O)N(CCCCCC)C(=O)[C@@H]4CCCCNC(=N)N)cc3)cc2)C1=O
fold change (FC) [1]: ~2
MIC [2]: 15.6 µg/mL (≈ 20.2 µM)
fold change (FC) [3]: 1
Activity [4]: Active
Ratio [5]: <=4
fold change (FC) [6]: 1
Activity [7]: Tde
Activity [8]: Active
MIC [9]: 1.95 µg/mL (≈ 2.52 µM)
HC50 at 1 h [10]: 61 µg/mL
Activity [11]: Dose-Dependent Effect
Activity [12]: Active
MIC [13]: 15.6 µg/mL (≈ 20.2 µM)
fold change (FC) [14]: 1
Activity [15]: Active
fold change (FC) [16]: 1
fold change (FC) [17]: 1
MIC [18]: 3.91 µg/mL (≈ 5.06 µM)
fold change (FC) [19]: 1
Activity [20]: Dose-Dependent Effect
fold change (FC) [21]: 1
fold change (FC) [22]: 1
